# Measurements: ChEMBL document CHEMBL4706601, “The endocannabinoid system dual-target ligand N-cycloheptyl-1,2-dihydro-5-bromo-1-(4-fluorobenzyl)-6-methyl-2-oxo-pyridine-3-carboxamide improves disease severity in a mouse model of multiple sclerosis” (Eur J Med Chem, 2020)
# Activity calls are given as the source filed them. The rule behind the calls is not given here.
# Assays:
# Mus musculus [1] = assay: (§1) Antinociceptive activity in orally dosed CD-1 albino mouse model of oxaliplatin-induced neuropathic pain assessed as decrease in pain-related behaviour treated on day 15 post oxaliplatin treatment and measured after 15 to 75 mins post dose by cold plate test; format: functional, organism-based; conditions: dose 5-50 mg/kg, time 15-75 min
# Outline: (§2)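 Male CD-1 mice (22-25 g) given oxaliplatin 2.4 mg/kg i.p. in 5% glucose on days 1-2, 5-9, 12-14; tested day 15. Compound in 1% carboxymethylcellulose orally at 5, 10, 20, 50 mg/kg. Cold plate licking latency at 15, 30, 45, 60, 75 min post dose. Selective CB1R and CB2R antagonists co-tested. 16 mice per treatment across 2 sessions; one-way ANOVA with Bonferroni.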
# [2] = target: Cannabinoid receptor 1 (Rattus norvegicus) (UniProt P20272); assay: Agonist activity at CB1R in Sprague-Dawley rat hippocampal synaptosomes assessed as inhibition of 4-AP evoked glutamate release at 10 uM preincubated for 8 mins followed by 4-AP addition in presence of 1 uM CB2R antagonist, SR144528 by HPLC analysis; format: subcellular; conditions: Hippocampus, filed as agonist
# Chain of Cannabinoid receptor 1 (Rattus norvegicus) (P20272 whole entry, the tested form may be a part): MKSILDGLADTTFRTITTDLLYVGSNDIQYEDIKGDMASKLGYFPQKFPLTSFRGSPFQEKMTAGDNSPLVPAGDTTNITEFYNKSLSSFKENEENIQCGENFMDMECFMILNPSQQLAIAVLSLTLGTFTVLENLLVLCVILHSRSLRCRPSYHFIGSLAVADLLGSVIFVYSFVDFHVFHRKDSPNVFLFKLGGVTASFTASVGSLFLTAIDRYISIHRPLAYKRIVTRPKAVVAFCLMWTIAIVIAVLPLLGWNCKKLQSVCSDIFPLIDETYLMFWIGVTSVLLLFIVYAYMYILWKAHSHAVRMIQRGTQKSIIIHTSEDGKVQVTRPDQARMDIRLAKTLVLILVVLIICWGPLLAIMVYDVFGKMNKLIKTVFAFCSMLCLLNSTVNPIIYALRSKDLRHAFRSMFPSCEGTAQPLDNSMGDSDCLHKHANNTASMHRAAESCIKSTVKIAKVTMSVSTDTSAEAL
# Outline: (§3)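 Rat (male Sprague Dawley, 200-250 g) hippocampal synaptosomes from Percoll gradient, superfused at 37 °C (0.5 ml/min); 4-AP 600 μM for 2 min. Compounds and antagonists (SR141716A, SR144528, 1 μM) added 8 min before 4-AP and kept during it; basal effects tested by 2-min exposure alone. Endogenous glutamate by HPLC as pmol/mg protein; overflow = stimulated minus basal in control chambers; n = 3–9, triplicate.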
# [3] = target: Cannabinoid receptor 2 (Mus musculus) (UniProt P47936); assay: Agonist activity at CB2R in LPS induced mouse BV2 cells assessed as reduction in IL-6 secretion at 10 uM preincubated with CB2R antagonist, SR144528 for 15 mins followed by compound additon for 30 mins after LPS stimulation for 4 hrs by ELISA; format: cell-based; conditions: BV-2, time 270.0 min
# Chain of Cannabinoid receptor 2 (Mus musculus) (P47936 whole entry): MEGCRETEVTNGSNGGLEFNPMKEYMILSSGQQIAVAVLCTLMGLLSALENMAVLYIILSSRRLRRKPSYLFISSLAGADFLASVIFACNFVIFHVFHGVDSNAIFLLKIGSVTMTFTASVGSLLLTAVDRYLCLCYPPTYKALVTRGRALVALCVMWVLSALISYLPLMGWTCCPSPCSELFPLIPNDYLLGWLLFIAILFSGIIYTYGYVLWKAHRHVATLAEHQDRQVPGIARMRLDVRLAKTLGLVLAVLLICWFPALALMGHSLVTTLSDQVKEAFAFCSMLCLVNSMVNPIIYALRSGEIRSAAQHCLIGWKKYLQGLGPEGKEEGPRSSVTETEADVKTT
# Outline: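 BV-2 murine microglia grown in high-glucose DMEM with 10% FBS. Treatments in FBS-free medium: test agonist 10 μM for 30 min, then LPS 5 μg/ml for 4 h; SR144528 10 μM given 15 min before agonist. DMSO ≤0.1% final. Medium spun 10 min at 1000×g; IL-1β, IL-6, IL-10 quantified by ELISA; three independent experiments in duplicate.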
# Mus musculus [4] = assay: Antiinflammatory activity in MOG (35 to 55 residues)/pertussis toxin-induced experimental autoimmune encephalomyelitis C57BL/6J mouse model assessed as improvement in early stage disease severity at 10 mg/kg, ip dosed once daily for 20 days starting from day 10 to 16 post immunization and measured at day 2 to 4 post treatment; format: functional, organism-based; conditions: time 2-4 day
# Outline: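 Active EAE in mice: 200 µg MOG35-55 in CFA (4 mg/ml M. tuberculosis) s.c. at hips and tail root, plus pertussis toxin 300 ng i.p. after immunization and 48 h later. Daily i.p. dosing (DMSO vehicle) for 20 days from each mouse's onset (day 10–16); onset = day 1. Daily clinical score; multiple t-tests with Holm-Sidak.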
# Cannabinoid receptor 1 [5] = target: T1, Cannabinoid receptor 1 (Homo sapiens, UniProt P21554); assay: Agonist activity at human CB1R expressed in CHO cell membranes after 90 mins by [35S]GTPgammaS assay; format: functional, Membrane
# T1 sequence (P21554 whole entry): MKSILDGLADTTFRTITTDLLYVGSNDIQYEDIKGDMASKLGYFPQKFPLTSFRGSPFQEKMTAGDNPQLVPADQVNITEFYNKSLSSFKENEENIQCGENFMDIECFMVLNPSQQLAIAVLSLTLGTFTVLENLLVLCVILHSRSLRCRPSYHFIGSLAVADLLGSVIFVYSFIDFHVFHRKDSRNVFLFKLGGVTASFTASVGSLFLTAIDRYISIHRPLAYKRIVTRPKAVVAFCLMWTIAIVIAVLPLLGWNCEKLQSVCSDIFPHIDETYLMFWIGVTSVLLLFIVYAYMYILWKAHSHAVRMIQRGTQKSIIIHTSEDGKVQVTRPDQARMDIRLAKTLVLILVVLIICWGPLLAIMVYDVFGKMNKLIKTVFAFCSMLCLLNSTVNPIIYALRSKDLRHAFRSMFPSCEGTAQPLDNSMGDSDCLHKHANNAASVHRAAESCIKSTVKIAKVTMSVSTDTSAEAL
# Outline: (§4)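 In-house CHO membranes expressing hCB1 or hCB2 (10 µg) in 50 mM Tris-HCl, 3 mM MgCl2, 0.2 mM EDTA, 100 mM NaCl, 0.5% fatty-acid-free BSA, pH 7.4, with 10 μM GDP and 0.1 nM [35S]GTPγS. Incubated 90 min at 30 °C; antagonist pre-incubated 30 min. Nonspecific binding with 10 μM GTPγS; bound label by filtration and counting; ≥3 experiments in triplicate.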
# [6] = target: Cannabinoid receptor 1 (Rattus norvegicus) (UniProt P20272); assay: Agonist activity at CB1R in Sprague-Dawley rat hippocampal synaptosomes assessed as inhibition of 4-AP evoked glutamate release at 10 uM preincubated for 8 mins followed by 4-AP addition by HPLC analysis; format: subcellular; conditions: Hippocampus, filed as agonist; outline: as §3
# Cannabinoid receptor 2 [7] = target: T2, Cannabinoid receptor 2 (Homo sapiens, UniProt P34972); assay: Agonist activity at human CB2R expressed in CHO cell membranes after 90 mins by [35S]GTPgammaS assay; format: functional, Membrane; outline: as §4
# T2 sequence (P34972 whole entry): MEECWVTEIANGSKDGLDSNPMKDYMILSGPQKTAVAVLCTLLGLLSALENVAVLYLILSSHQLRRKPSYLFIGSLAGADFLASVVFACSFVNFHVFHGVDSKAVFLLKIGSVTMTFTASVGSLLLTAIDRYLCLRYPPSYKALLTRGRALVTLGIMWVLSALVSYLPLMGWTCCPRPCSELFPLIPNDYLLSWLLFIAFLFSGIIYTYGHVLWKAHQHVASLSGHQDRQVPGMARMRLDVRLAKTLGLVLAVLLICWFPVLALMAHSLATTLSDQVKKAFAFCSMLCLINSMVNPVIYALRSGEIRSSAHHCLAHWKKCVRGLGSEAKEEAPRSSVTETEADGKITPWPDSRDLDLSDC
# [8] = target: Cannabinoid receptor 1 (Rattus norvegicus) (UniProt P20272); assay: Agonist activity at CB1R in Sprague-Dawley rat hippocampal synaptosomes assessed as inhibition of 4-AP evoked glutamate release at 10 uM preincubated for 8 mins followed by 4-AP addition in presence of 1 to 3 uM CB1R antagonist, SR141716A by HPLC analysis; format: subcellular; conditions: Hippocampus; outline: as §3
# Mus musculus [9] = assay: as §1, with “in” for “in orally dosed”, “behaviour at 10 mg/kg, po pretreated with CB1R antagonist, SR141716A for 15 mins before compound addition” for “behaviour”; format: functional, organism-based; conditions: time 15-75 min; outline: as §2
# Cannabinoid receptor 1 [10] = target: T1, Cannabinoid receptor 1; assay: Antagonist activity at human CB1R expressed in CHO cell membranes preincubated for 30 mins followed by GTPgammaS addition and measured after 90 mins by [35S]GTPgammaS assay; format: functional, Membrane; outline: as §4
# Cannabinoid receptor 2 [11] = target: T2, Cannabinoid receptor 2; assay: Non-competitive antagonist activity at human CB2R expressed in CHO cell membranes assessed as N-cycloheptyl-1,2-dihydro-1-(4-fluorobenzyl)-6-methyl-2-oxo-5-phenyl-pyridine-3-carboxamide Emax at 100 nM preincubated with compound for 30 mins followed by GTPgammaS addition and measured after 90 mins by [35S]GTPgammaS assay (reference value: -49.9%); format: functional; conditions: Membrane, filed as antagonist, time 120.0 min
# Outline: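 hCB2 membranes from stably transfected CHO cells (10 µg) pre-incubated 30 min with antagonist, then an inverse-agonist concentration series added. Buffer: 50 mM Tris-HCl, 3 mM MgCl2, 0.2 mM EDTA, 100 mM NaCl, 0.5% fatty-acid-free BSA, pH 7.4, with 10 µM GDP and 0.1 nM [35S]GTPγS. Incubated 90 min at 30 °C, then filtered. Non-specific binding measured with 10 µM GTPγS. Emax given with 95% CI; at least 3 experiments, each in triplicate.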
# Cannabinoid receptor 2 [12] = target: T2, Cannabinoid receptor 2; assay: Competitive antagonist activity at human CB2R expressed in CHO cell membranes assessed as N-cycloheptyl-1,2-dihydro-5-bromo-1-(4-fluoro benzyl)-6-methyl-2-oxo-pyridine-3-carboxamide Emax at 300 nM preincubated with compound for 30 mins followed by GTPgammaS addition and measured after 90 mins by [35S]GTPgammaS assay (reference value: 210%); format: functional; conditions: Membrane, filed as antagonist, time 120.0 min
# Outline: (§5)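 hCB2 CHO membranes in GTPγS buffer (10 μM GDP, 0.1 nM [35S]GTPγS, pH 7.4) pre-incubated 30 min with antagonist at 300 nM or 1 µM, then agonist or inverse agonist concentration series, 90 min at 30 °C. EC50 and Emax reported with 95% CI; Schild analysis; controls CP55,940 100 nM and AM630 1 μM; ≥3 experiments in triplicate.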
# Cannabinoid receptor 2 [13] = target: T2, Cannabinoid receptor 2; assay: Antagonist activity at human CB2R expressed in CHO cell membranes preincubated for 30 mins followed by GTPgammaS addition and measured after 90 mins by [35S]GTPgammaS assay; format: functional, Membrane; outline: as §4
# Cannabinoid receptor 2 [14] = target: T2, Cannabinoid receptor 2; assay: (§6) Competitive antagonist activity at human CB2R expressed in CHO cell membranes assessed as rightward shift of N-cycloheptyl-1,2-dihydro-5-bromo-1-(4-fluoro benzyl)-6-methyl-2-oxo-pyridine-3-carboxamide-induced GTPgammaS binding by measuring fold change in N-cycloheptyl-1,2-dihydro-5-bromo-1-(4-fluoro benzyl)-6-methyl-2-oxo-pyridine-3-carboxamide EC50 at 300 nM preincubated with compound for 30 mins followed by GTPgammaS addition and measured after 90 mins by [35S]GTPgammaS assay; format: functional; conditions: Membrane, time 120.0 min; outline: as §5
# Homo sapiens = organism: Homo sapiens; assay: Selectivity index, ratio of Ki for human CB1R expressed in CHO cell membranes to Ki for human CB2R expressed in CHO cell membranes; format: cell-based
# Cannabinoid receptor 2 [15] = target: T2, Cannabinoid receptor 2; assay: as §6, with “100” for “300”; format: functional; conditions: Membrane, time 120.0 min
Compound,Activity (Mus musculus [1]),Activity [2],Activity [3],Activity (Mus musculus [4]),EC50 (Cannabinoid receptor 1 [5]),Activity [6],EC50 (Cannabinoid receptor 2 [7]),Activity [8],Activity (Mus musculus [9]),EC50 (Cannabinoid receptor 1 [10]),Emax (Cannabinoid receptor 2 [11]),Emax (Cannabinoid receptor 2 [12]),EC50 (Cannabinoid receptor 2 [13]),fold change (FC) (Cannabinoid receptor 2 [14]),Ratio Ki (Homo sapiens),fold change (FC) (Cannabinoid receptor 2 [15])
Cc1c(Br)cc(C(=O)NC2CCCCCC2)c(=O)n1Cc1ccc(F)cc1,Dose-dependent effect,Active,inactive,Active,56.1 nM,Active,11.6 nM,inactive,inactive,,,,,,,
COc1ccc(-c2cc(C(=O)NC3CCCCCC3)c(=O)n(Cc3ccc(F)cc3)c2C)cc1,,,,,,,,,,270 nM,-36.3%,209%,170 nM,19,0.37,8
